Calls of active or inactive are those of the source. No cut-off for these calls is given here.
Legend:
[1] = In vivo inhibition of IGF1R in mouse NIH-3T3/LISN cells implanted in IGF1-stimulated nu/nu CD-1 mouse assessed as reduction in IGF1R phosphorylation at 10 mg/kg, po pretreated for 4 hrs followed by IGF1 stimulation and measured after 10 min by […] relative to control; format: functional; settings: 4.167 h, time 250 min
Procedure, shortened: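 Female nu/nu CD-1 mice, three per group, bearing ~500 mm3 tumors, given one oral dose of compound or vehicle. At 4 h, 10 µg hIGF-I i.v. via tail vein; saline controls. Tumor and blood taken 10 min later. Tumor lysates in RIPA captured on anti-IGF-IR plates and probed with europium anti-phosphotyrosine. Phospho/total IGF-IR expressed as % of ligand-stimulated control. Blood levels by LC-MS/MS.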

MCF7 [2] = assay: Induction of cell cycle arrest in human MCF7 cells assessed as increase in cells accumulation at G1 phase at 0.03 to 10 uM incubated for 24 to 48 hrs by propidium iodide staining based flow cytometric analysis; format: functional; settings: dose 0.03-10 µM, time lower 24.0 hrs, time upper […]
Procedure, shortened: (§1)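 COLO 205, MCF-7 or NCI-H929 cells seeded in 96-well plates overnight at 37°C, then exposed to DMSO or increasing compound concentrations for 24 or 48 h. Fixed and stained with propidium iodide (Vindelov method), then analysed by flow cytometry for sub-G1, G1, S and G2-M fractions. Experiment repeated twice.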

[3] = biological target: BDNF/NT-3 growth factors receptor (Homo sapiens) (UniProt Q16620); assay: Inhibition of N-terminal His6 tagged recombinant human TrkB (455 to end residues) expressed in baculovirus infected Sf21 cells at 0.3 uM by filter binding assay relative to control
Procedure, shortened: (§2)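 Outsourced single-concentration screen in a commercial panel of 233 protein kinases, run as radiometric filter-binding activity assays. Test agent was tested at 0.3 or 3 µmol/L, as given in each line, from a 10 mmol/L DMSO stock. Activity is expressed as percent inhibition relative to control.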

[4] = Antitumor activity against mouse NIH-3T3/LISN cells implanted in nu/nu CD-1 mouse assessed as reduction in tumor growth at 30 mg/kg, po administered twice daily for 21 days relative to control; format: functional; settings: 504 h, time 21 day, read-out: TGI
Procedure, shortened: (§3)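 Exponentially growing cells implanted s.c. in the right flank of 8–10-wk-old female athymic nu/nu CD-1 mice. At 150–200 mm3, block-randomized by tumor size into groups of eight. Oral dosing once or twice daily for 21 d; vehicle 20% sulfobutylether-β-cyclodextrin, pH 3.5. Calipers twice weekly; volume = length×width²/2. Growth inhibition = 100×[1 − treated growth/vehicle growth].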

[5] = biological target: Testis-specific serine/threonine-protein kinase 1 (Homo sapiens) (UniProt Q9BXA7); assay: Inhibition of 6His-tagged recombinant human full length TSSK1 expressed in baculovirus infected Sf21 cells at 0.3 uM by filter binding assay relative to control
Testis-specific serine/threonine-protein kinase 1 (Homo sapiens), sequence (Q9BXA7 whole entry): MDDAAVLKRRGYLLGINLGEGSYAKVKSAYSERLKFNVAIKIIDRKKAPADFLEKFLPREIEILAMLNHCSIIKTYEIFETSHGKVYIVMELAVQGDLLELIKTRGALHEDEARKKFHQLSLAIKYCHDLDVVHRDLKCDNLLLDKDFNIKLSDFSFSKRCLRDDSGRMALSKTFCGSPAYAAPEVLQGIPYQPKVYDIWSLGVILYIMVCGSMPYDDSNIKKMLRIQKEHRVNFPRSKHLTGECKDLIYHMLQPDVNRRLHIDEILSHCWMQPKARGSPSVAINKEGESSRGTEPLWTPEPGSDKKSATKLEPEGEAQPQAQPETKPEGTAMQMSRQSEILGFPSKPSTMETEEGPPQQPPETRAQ
Procedure, shortened: (§4)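 KinaseProfiler panel of 233 kinases: radiometric filter-binding activity assays with compound at 0.3 or 3 µmol/L. Read-out is percent inhibition.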

MCF7 [6] = assay: Antiproliferative activity against human MCF7 cells assessed as reduction in cell viability after 72 hrs by CellTiter-Glo assay; format: functional, cell-based; settings: MCF7, 72 h
Procedure, shortened: (§5)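 Cells seeded in 96-well plates, left overnight at 37°C, then exposed to a range of test concentrations for 72 h. Viability read by CellTiter-Glo luminescence; IC50 from four-parameter curve fit. Lines kept at 37°C, 5% CO2, in recommended growth medium.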

[7] = biological target: Testis-specific serine/threonine-protein kinase 1 (Homo sapiens) (UniProt Q9BXA7); assay: Inhibition of 6His-tagged recombinant human full length TSSK1 expressed in baculovirus infected Sf21 cells at 3 uM by filter binding assay relative to control; procedure, shortened: as §4
[8] = biological target: Serine/threonine-protein kinase tousled-like 2 (Homo sapiens) (UniProt Q86UE8); assay: Inhibition of N-terminal 6His-tagged recombinant human TLK2 (388 to end residues) expressed in baculovirus infected Sf21 cells at 0.3 uM by filter binding assay relative to control; procedure, shortened: as §2
Serine/threonine-protein kinase tousled-like 2 (Homo sapiens), sequence (Q86UE8 whole entry, looked up): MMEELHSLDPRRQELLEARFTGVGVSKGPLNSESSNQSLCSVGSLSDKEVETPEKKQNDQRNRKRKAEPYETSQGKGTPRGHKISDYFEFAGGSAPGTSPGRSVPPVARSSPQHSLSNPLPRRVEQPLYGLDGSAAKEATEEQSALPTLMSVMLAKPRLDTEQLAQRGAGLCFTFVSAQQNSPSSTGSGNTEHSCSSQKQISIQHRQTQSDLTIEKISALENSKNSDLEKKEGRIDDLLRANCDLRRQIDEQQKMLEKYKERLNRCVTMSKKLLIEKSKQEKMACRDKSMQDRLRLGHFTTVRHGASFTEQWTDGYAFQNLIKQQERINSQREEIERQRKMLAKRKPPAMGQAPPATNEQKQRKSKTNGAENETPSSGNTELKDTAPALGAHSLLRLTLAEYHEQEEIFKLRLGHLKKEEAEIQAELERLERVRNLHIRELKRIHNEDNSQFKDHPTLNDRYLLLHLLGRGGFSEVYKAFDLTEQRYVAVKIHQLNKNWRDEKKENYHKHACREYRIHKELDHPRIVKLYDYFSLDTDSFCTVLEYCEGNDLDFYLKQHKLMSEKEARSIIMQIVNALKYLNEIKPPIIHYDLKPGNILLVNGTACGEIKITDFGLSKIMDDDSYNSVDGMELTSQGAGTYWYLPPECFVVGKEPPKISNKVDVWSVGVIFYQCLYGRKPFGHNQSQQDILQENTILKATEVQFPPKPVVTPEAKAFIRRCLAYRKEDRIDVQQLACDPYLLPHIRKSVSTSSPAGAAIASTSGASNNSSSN

NCI-H929 [9] = assay: Induction of cell cycle arrest in human NCI-H929 cells assessed as decrease in cells accumulation at G2/M phase at 0.03 to 10 uM incubated for 24 to 48 hrs by propidium iodide staining based flow cytometric analysis; format: functional; settings: dose 0.03-10 µM, time lower 24.0 hrs, time upper […]; procedure, shortened: as §1
A549 = assay: Antiproliferative activity against human A549 cells assessed as reduction in cell viability after 72 hrs by CellTiter-Glo assay; format: functional, cell-based; settings: A549, 72 h; procedure, shortened: as §5
NCI-H929 [10] = assay: Induction of cell cycle arrest in human NCI-H929 cells assessed as increase in cells accumulation at G1 phase at 0.03 to 10 uM incubated for 24 to 48 hrs by propidium iodide staining based flow cytometric analysis; format: functional; settings: dose 0.03-10 µM, time lower 24.0 hrs, time upper […]; procedure, shortened: as §1
[11] = biological target: Rho-associated protein kinase 2 (Homo sapiens) (UniProt O75116); assay: Inhibition of N-terminal His6-tagged recombinant human ROCK-II (11 to 552 residues) expressed in baculovirus infected Sf21 cells at 0.3 uM by filter binding assay relative to control
Rho-associated protein kinase 2 (Homo sapiens), sequence (O75116 whole entry, looked up, the tested form may be a part): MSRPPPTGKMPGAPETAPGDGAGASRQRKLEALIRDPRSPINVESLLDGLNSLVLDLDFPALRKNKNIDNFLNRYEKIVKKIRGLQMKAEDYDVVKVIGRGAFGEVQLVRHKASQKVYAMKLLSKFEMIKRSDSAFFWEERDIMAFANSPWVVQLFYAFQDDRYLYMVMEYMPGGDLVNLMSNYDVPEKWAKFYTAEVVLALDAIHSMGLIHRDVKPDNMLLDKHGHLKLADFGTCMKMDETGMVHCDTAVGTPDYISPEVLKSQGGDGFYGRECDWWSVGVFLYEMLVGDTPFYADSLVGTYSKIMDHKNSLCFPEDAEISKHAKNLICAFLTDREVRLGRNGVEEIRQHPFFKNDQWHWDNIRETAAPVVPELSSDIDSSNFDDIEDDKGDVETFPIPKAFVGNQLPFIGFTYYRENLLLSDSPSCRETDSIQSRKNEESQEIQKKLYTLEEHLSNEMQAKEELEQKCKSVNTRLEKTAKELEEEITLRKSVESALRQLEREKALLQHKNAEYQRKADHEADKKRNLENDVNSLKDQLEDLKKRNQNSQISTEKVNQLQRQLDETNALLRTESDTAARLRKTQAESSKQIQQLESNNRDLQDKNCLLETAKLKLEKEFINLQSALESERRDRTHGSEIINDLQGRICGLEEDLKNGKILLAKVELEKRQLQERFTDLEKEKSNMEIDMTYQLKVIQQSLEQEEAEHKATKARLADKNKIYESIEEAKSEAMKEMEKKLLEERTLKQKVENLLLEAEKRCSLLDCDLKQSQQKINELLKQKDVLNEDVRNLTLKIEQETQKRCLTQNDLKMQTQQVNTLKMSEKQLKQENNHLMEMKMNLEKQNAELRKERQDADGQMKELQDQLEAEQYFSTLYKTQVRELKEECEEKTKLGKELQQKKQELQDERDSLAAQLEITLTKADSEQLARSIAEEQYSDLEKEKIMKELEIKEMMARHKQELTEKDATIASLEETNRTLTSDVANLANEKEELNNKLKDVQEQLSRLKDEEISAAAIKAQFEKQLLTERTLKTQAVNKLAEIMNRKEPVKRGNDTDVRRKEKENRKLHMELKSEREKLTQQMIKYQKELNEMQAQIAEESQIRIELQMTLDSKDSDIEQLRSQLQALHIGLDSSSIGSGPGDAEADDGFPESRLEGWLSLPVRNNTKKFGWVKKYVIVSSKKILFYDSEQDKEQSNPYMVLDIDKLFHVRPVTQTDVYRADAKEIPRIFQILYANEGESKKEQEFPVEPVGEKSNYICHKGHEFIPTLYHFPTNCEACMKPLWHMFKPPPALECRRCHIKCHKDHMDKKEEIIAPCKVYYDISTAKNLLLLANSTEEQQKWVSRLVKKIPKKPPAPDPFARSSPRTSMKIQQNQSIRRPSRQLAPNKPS

[12] = biological target: Tyrosine-protein kinase receptor UFO (Homo sapiens) (UniProt P30530); assay: Inhibition of N-terminal His6-tagged recombinant human Axl (473 to end residues) expressed in Sf21 cells at 3 uM by filter binding assay relative to control
Tyrosine-protein kinase receptor UFO (Homo sapiens), sequence (P30530 whole entry): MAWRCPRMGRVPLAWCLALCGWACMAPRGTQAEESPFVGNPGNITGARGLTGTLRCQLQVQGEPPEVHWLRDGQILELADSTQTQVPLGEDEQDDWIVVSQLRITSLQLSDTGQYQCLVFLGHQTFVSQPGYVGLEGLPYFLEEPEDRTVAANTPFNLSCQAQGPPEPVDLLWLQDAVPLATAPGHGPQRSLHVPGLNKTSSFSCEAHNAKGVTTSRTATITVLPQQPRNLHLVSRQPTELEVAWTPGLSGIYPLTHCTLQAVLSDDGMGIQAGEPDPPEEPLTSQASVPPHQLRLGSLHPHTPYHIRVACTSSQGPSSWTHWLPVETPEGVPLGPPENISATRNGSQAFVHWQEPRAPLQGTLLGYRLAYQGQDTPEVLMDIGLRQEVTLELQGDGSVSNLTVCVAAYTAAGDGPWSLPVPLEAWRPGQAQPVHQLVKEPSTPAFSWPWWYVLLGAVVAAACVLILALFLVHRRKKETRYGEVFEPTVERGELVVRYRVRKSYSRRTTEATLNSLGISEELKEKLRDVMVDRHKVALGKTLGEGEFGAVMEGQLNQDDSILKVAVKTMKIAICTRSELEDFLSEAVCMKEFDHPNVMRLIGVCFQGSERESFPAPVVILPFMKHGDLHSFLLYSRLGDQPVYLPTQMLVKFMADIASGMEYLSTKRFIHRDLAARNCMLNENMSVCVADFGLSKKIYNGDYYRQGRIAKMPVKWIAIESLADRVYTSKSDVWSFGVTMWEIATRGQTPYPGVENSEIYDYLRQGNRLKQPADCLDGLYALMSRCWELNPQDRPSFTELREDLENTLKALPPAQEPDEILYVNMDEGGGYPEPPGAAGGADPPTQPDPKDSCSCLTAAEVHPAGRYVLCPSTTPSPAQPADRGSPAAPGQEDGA

[13] = biological target: Serine/threonine-protein kinase pim-1 (Homo sapiens) (UniProt P11309); assay: Inhibition of N-terminal GST-tagged recombinant human full-length Pim-1 expressed in Escherichia coli cells at 3 uM by filter binding assay relative to control; procedure, shortened: as §2
Serine/threonine-protein kinase pim-1 (Homo sapiens), sequence (P11309 whole entry, looked up): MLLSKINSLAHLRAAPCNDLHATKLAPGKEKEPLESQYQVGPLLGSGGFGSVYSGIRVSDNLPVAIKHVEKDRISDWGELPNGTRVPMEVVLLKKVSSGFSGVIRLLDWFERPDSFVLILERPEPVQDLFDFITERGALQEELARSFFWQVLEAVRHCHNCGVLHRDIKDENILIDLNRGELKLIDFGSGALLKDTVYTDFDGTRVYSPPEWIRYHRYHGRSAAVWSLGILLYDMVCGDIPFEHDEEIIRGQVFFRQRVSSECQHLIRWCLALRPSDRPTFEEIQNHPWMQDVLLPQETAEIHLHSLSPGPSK

COLO 205 = assay: Antitumor activity against human COLO 205 cells xenografted in nu/nu CD-1 mouse assessed as reduction in tumor growth at 30 mg/kg, po for 21 days relative to control; format: functional; settings: COLO 205, 504 h, time 21 day, read-out: TGI; procedure, shortened: as §3
[14] = biological target: Discoidin domain-containing receptor 2 (Homo sapiens) (UniProt Q16832); assay: Inhibition of N-terminal His6-tagged recombinant human DDR2 (467 to end residues) expressed in baculovirus infected Sf21 cells at 3 uM by filter binding assay relative to control
[15] = biological target: Insulin receptor (Mus musculus) (UniProt P15208); settings: CD-1, dose >= 30.0 mg/kg, route po, time 242.0 min
Insulin receptor (Mus musculus), sequence (P15208 28-748 limits assumed): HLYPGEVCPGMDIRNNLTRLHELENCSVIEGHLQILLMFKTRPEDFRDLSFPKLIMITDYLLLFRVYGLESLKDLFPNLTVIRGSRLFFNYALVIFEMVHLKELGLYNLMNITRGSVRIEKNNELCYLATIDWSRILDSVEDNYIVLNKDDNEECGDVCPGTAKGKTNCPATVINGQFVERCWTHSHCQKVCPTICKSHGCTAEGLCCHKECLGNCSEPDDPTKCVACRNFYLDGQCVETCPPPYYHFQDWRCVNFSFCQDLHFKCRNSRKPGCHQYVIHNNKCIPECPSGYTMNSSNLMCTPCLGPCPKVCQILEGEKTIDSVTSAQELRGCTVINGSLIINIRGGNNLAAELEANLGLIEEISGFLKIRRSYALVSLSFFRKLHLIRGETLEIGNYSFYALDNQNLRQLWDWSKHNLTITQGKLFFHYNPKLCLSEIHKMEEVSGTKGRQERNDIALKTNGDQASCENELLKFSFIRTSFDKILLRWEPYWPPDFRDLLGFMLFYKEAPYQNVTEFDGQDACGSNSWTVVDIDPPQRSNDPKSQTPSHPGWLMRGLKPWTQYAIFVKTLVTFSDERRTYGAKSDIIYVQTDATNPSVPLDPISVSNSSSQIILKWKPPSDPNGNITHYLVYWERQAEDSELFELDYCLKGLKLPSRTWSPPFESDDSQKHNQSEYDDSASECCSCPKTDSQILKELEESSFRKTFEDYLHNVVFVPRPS
Insulin receptor (Mus musculus), sequence (P15208 753-1372 limits assumed): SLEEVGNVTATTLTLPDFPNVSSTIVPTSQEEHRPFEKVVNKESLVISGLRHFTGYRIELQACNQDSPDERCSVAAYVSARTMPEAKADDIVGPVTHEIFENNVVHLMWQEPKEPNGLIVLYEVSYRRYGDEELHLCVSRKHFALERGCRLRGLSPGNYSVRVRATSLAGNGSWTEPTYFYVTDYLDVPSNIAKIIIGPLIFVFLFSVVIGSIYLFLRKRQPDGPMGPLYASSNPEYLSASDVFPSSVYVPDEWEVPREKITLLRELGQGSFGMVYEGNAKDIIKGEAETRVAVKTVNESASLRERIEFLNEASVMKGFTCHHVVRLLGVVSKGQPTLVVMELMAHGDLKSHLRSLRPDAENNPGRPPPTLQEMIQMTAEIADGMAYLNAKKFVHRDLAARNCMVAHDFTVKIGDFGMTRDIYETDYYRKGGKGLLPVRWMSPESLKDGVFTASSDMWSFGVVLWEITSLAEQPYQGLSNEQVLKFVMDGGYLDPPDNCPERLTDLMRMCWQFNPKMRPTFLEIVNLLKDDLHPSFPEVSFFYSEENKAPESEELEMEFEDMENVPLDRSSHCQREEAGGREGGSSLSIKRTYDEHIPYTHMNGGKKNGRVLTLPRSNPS

[16] = Toxicity in nu/nu CD-1 mouse implanted with mouse NIH-3T3/LISN cells assessed as reduction in body weight at 30 mg/kg, po administered twice daily for 5 to 21 days relative to control; format: organism-based; set-up: scale not given: the % may be the effect or the level left; settings: in vivo, time 5-21 day
[17] = biological target: Tyrosine-protein kinase Fes/Fps (Homo sapiens, UniProt P07332); assay: Inhibition of N-terminal His6-tagged recombinant full length human Fes expressed in baculovirus infected Sf21 cells by filter binding assay
[18] = biological target: Homeodomain-interacting protein kinase 2 (Homo sapiens) (UniProt Q9H2X6); assay: Inhibition of N-terminal His6-tagged recombinant human HIPK2 (165 to 564 residues) expressed in baculovirus infected Sf21 cells at 3 uM by filter binding assay relative to control
MCF7 [19] = assay: Induction of cell cycle arrest in human MCF7 cells assessed as decrease in cells accumulation at G2/M phase at 0.03 to 10 uM incubated for 24 to 48 hrs by propidium iodide staining based flow cytometric analysis; format: functional; settings: dose 0.03-10 µM, time lower 24.0 hrs, time upper […]; procedure, shortened: as §1

CCc1cc(Nc2nccc(-c3c(-c4ccc(OC)c(C(=O)Nc5c(F)cccc5F)c4)nc4ccccn34)n2)c(OC)cc1N1CCC(N2CCN(S(C)(=O)=O)CC2)CC1
inhibition in vivo at 10 mg/kg [1]: 95% | Activity (MCF7 [2]): Active | inhibition [3]: 4% | inhibition in vivo at 30 mg/kg [4]: 98% | inhibition [5]: 10% | IC50 (MCF7 [6]): 137 nM | inhibition [7]: 11% | inhibition [8]: 0% | Activity (NCI-H929 [9]): Active | IC50 (A549): > 20000 nM | Activity (NCI-H929 [10]): Active | inhibition [11]: -8% | inhibition [12]: 1% | inhibition [13]: 25% | inhibition in vivo at 30 mg/kg (COLO 205): 75% | inhibition [14]: 10% | inhibition [15]: Active | Activity [16]: 11% | IC50 [17]: 148 nM | inhibition [18]: 4% | Activity (MCF7 [19]): Active
